Active and inactive are the calls of the source.
Columns and labels:
[1] = test system: Escherichia coli; experiment: Inhibition of Escherichia coli MetAP at 10 uM after 15 mins by fluorescence analysis
[2] = test system: Escherichia coli; experiment: Inhibition of Escherichia coli MurA using PEP as substrate assessed as inorganic phosphate release at 25 uM preincubated for 10 mins measured after 60 mins […]
[3] = target: Prothrombin (Bos taurus) (UniProt P00735); experiment: Inhibition of bovine plasma thrombin using Boc-Val-Pro-Arg-AMC as substrate at 25 uM preincubated for 15 mins measured after 10 mins by fluorimetric assay
Summary of the method: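 Purchased bovine plasma thrombin at 10 nM final, preincubated 15 min with 25 μM inhibitor; reaction started with 50 μM substrate. Buffer 50 mM Tris-HCl pH 7.5, 150 mM NaCl, 0.05% Tween 20. Triplicate, averaged.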

[4] = test system: Dengue virus; experiment: Inhibition of Dengue virus NS2B-NS3 protease using Abz-NleKRRS-3-(NO2)Y as substrate at 50 uM preincubated for 15 mins measured every sec for 15 mins by fluorimetric analysis

SMILES | inhibition [1] | inhibition [2] | inhibition [3] | inhibition [4]
O=C1NC(=S)N/C1=C\c1cccc(O)c1 | 15% | 21% | 12% | 28%
O=C1CNC(=S)N1 | inactive | inactive | inactive | inactive
C/C(=C1/NC(=S)NC1=O)c1ccc(C2CCCCC2)cc1 | 58% | 13% | inactive | 12%
CN(C)c1ccc(/C=C2\NC(=O)NC2=O)cc1 | inactive | inactive | 16% | 29%
O=C1NC(=S)NC1Cc1cccs1 (stereo not given) | inactive | inactive | inactive | inactive
O=C1NC(=O)/C(=C/c2ccc(Cl)s2)N1 | inactive | 38% | 25% | 16%
C/C(=C1/SC(=O)NC1=O)c1ccc2ccccc2c1 | 12% | inactive | 20% | 30%
O=C1NC(=O)/C(=C/c2ccc(Br)s2)S1 | 12% | 62% | 19% | inactive
O=C1NC(=O)/C(=C/c2c(F)c(F)c(F)c(F)c2F)S1 | inactive | inactive | inactive | 12%
O=C1CSC(=O)N1 | inactive | inactive | inactive | 13%
C/C(=C1/NC(=S)NC1=O)c1ccccc1 | 14% | 24% | 21% | inactive
O=C1NC(=S)S/C1=C\c1ccc2ccccc2c1 | 14% | 15% | 28% | 56%
O=C1NC(=O)/C(=C2\CCOc3ccccc32)S1 | 11% | inactive | inactive | 35%
O=C1NC(=O)/C(=C/c2cccs2)S1 | 11% | 30% | 24% | 11%
O=C1NC(=O)/C(=C/c2ccc(O)c(O)c2)N1 | 100% | 70% | 32% | 37%
Nc1ccc(/C=C2\SC(=S)NC2=O)cc1 | inactive | inactive | 11% | inactive
Cn1cc(/C=C2\NC(=S)NC2=O)c2ccccc21 | inactive | 16% | 22% | 50%
COc1cc(/C=C2\SC(=S)NC2=O)ccc1O | 12% | 66% | 32% | 42%
COc1ccc(/C=C2\NC(=O)NC2=O)cc1OC | inactive | inactive | inactive | 18%
O=C1NC(=S)S/C1=C\c1c[nH]c2ccccc12 | inactive | inactive | 26% | 44%
COc1ccccc1/C=C1\NC(=O)NC1=O | inactive | inactive | inactive | 18%
CC(=O)n1cc(/C=C2\SC(=S)NC2=O)c2ccccc21 | inactive | 18% | 31% | 46%
O=C1NC(=S)S/C1=C\c1ccc([N+](=O)[O-])cc1 | 11% | 65% | 25% | 46%
C/C(=C1/SC(=S)NC1=O)c1ccc2ccccc2c1 | inactive | inactive | 23% | 42%
O=C1NC(=O)/C(=C/c2c[nH]c3ccccc23)S1 | 10% | inactive | 23% | 26%
COc1ccc(/C=C2\SC(=O)NC2=O)cc1OC | 13% | inactive | 23% | 16%
O=C1NC(=O)[C@H](Cc2ccccc2)N1 | 22% | inactive | inactive | inactive
O=C1NC(=O)/C(=C/c2ccccn2)S1 | 12% | inactive | 29% | 15%
O=C1NC(=S)N[C@H]1Cc1c[nH]c2ccccc12 | 13% | 11% | inactive | inactive
O=C1NC(=S)N[C@H]1Cc1ccc(O)cc1 | inactive | inactive | inactive | inactive

— ChEMBL document CHEMBL1955761, “Privileged scaffolds or promiscuous binders: a comparative study on rhodanines and related heterocycles in medicinal chemistry” (J Med Chem, 2012)
